# A selection: hits, their analogues and other compounds. The true share with any hit is near 2.8%.
# HTRA1 inh: blocks human HTRA1 serine peptidase | inhibition, % at 5.96 µM | Q92743 | 340,000 tested, 0.5% active | recombinant HTRA1, FP-rhodamine activity-based probe, fluorescence polarization; in the data active means inhibition above about 36%;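 further: 0% = enzyme with DMSO and 100% = wells lacking enzyme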
# PAFAH1B3 inh: blocks human PAF acetylhydrolase 1B catalytic subunit 3; 340,000 tested, 0.28% active; Q15102; recombinant PAFAH1B3, FP-rhodamine probe, fluorescence polarization; inhibition, % at 3.39 µM;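 active means inhibition above the screen-wide average of all tested compounds plus 3 SD, cut at about 25% in these data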;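 further: 0% = enzyme with DMSO only and 100% = wells lacking PAFAH1B3 protein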
# Target sequence (Q15102 whole entry, looked up): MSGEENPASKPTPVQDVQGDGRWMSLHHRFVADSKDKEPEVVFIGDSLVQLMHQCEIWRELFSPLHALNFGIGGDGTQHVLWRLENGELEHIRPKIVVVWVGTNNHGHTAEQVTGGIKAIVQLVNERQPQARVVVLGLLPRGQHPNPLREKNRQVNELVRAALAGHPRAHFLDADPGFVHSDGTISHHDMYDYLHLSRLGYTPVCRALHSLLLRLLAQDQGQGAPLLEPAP
# mABHD4 FP: inhibitors of mouse ABHD4; Q8VD66; purified mABHD4, FP-Rh probe fluorescence polarization; inhibition, % at 8.92 µM; 370,000 tested, 0.54% active;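 active means inhibition exceeding the mean over every tested compound plus 3 SD, cut at about 30% in these data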;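 further: 0% = plate median of compound wells and 100% = S159A mutant with DMSO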
# Target sequence (Q8VD66 whole entry, looked up): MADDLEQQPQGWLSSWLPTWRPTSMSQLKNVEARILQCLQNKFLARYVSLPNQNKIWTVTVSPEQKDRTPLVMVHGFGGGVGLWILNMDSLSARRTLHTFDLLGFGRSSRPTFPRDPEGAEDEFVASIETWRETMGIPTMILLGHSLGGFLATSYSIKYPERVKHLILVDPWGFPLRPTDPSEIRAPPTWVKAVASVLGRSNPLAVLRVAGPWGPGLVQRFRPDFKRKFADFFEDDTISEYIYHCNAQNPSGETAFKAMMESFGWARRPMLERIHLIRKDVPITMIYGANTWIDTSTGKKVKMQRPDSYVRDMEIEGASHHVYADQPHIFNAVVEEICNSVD
#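 system = mouse ABHD4 enzyme, wild type | medium = HEPES pH 7.0, NaCl, Pluronic buffer | also added = FP-Rh probe | incubation = Enzyme–compound pre-incubation 45 min, then probe 60 min, both 25 °C | technique = fluorescence polarization, excitation 525 nm, emission 598 nm, BODIPY TMR filters | controls = S159A mutant high control, sample median low control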
# PAFAH1B2 FP inh: blocks human PAF acetylhydrolase 1b catalytic subunit 2; P68402; recombinant PAFAH1B2, FP-rhodamine activity probe, fluorescence polarization; inhibition, % at 3.39 µM; 340,000 tested, 1.2% active;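 active means inhibition above the mean of all tested compounds plus 3 SD, cut at about 24% in these data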;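 further: 0% = enzyme with DMSO and 100% = wells lacking PAFAH1B2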
# PAFAH2 FP inh: PAFAH2 (human) inhibition; Q99487; recombinant PAFAH2, FP-rhodamine activity probe, fluorescence polarization; inhibition, % at 3.39 µM; 340,000 tested, 0.99% active;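 active means inhibition above the mean over all tested compounds plus 3 SD, cut at about 30% in these data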;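 further: inhibitors block probe labeling of enzyme so polarization drops; 0% = enzyme with DMSO and 100% = wells lacking PAFAH2 protein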
# pPAFAH inh: inhibitors of human plasma PAF acetylhydrolase (pPAFAH); 330,000 tested, 1.5% active; AID 463082; inhibition, % at 3.39 µM; recombinant pPAFAH, FP-rhodamine probe fluorescence polarization;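 active means inhibition above the mean inhibition across the screen plus 3 SD, cut at about 25% in these data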;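 further: inhibitors block binding of the rhodamine activity-based probe so polarization drops; 0% = enzyme with DMSO and 100% = wells lacking pPAFAH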
# * marks the source's active call; other numbers are inactive results; x = no result given.
SMILES,HTRA1 inh,PAFAH1B3 inh,mABHD4 FP,PAFAH1B2 FP inh,PAFAH2 FP inh,pPAFAH inh
CCn1nc(NS(=O)(=O)c2cccc3nonc23)c2cc3ccc(C)cc3nc21,8,-4,x,-2,6,10
Cc1cc(C)c(NC(=O)CNC(=O)COC(=O)/C=C/c2cccs2)c(C)c1,0,8,4,5,8,27*
Cc1[nH]c(=O)c(C#N)c2c1COC(C)(C)C2,-1,9,x,1,-2,3
Cc1nc2c(C(=O)NCCC3=CCCCC3)c[nH]n2c(=O)c1Cl,-11,15,-31,12,9,28*
CCOc1cccc(-c2nnc(SCC(=O)Nc3ccc4c(c3)OCO4)n2N)c1,x,x,-2,x,x,x
CC(=O)OCCCN1CCC2(CCC(c3ccccc3)CC2)C1=O (stereo not drawn),x,x,-3,x,x,x
CCCC1CCC2(CCCN2CCOC(=S)Nc2ccccc2Br)CC1 (stereo not drawn),x,x,0,x,x,x
N#CCC(=O)Nc1sc2c(c1C(N)=O)CCCC2,-4,3,-17,0,-4,33*
O=C(O/N=C(\c1ccccc1)c1ccncc1)c1ccccc1F,5,4,1,33*,53*,9
CCCSc1nnc(NC(=O)CSc2sc3c(O)cc(=O)[nH]c3c2C#N)s1,-29,15,0,16,37*,43*
O=C(N/N=C/c1ccc([N+](=O)[O-])o1)c1cc2ccccc2o1,28,11,29,7,2,30*
CC1CCCC(NC(=O)COC(=O)CCC2CCCC2)C1C (stereo not drawn),-6,-4,3,2,-6,28*
N#CC(=C=[N-])C1=C(C#N)C(c2ccccc2F)C([n+]2ccccc2)C(O)(C2CC2)N1 (stereo not drawn),-2,5,16,-1,2,30*
Oc1cccc(NC(=S)N=Nc2c(O)[nH]c3ccc(Br)cc23)c1,10,16,22,10,7,28*
Cc1ccc(S(=O)(=O)Oc2ccc(/C=N/NC(=O)c3nn(C)cc3[N+](=O)[O-])cc2)cc1,-11,-4,-29,28*,-3,2
CCOC(=O)C1CCN(C(=O)COC(=O)Cc2ccc(Cl)cc2)CC1,3,6,0,8,11,30*
CCn1c(COc2ccc(Cl)cc2)nnc1SCC(=O)Nc1ccccc1-c1ccccc1,x,x,-9,x,x,x
OC[C@@H]1CC[C@@H]2O[C@H](CCc3ccc(-c4ccc(F)cc4)cc3)[C@H](n3cc(C4CC4)nn3)C[C@@H]2O1,x,x,-7,x,x,x
COC(=O)CCC(=O)OC1(C)C(=O)C2=CN(Cc3ccc4c(c3)OCO4)C(c3ccc(OC)cc3)=CC2=C(Br)C1=O (stereo not drawn),29,14,x,5,5,13
CCCCn1c(/C=C/c2ccco2)nc2ccccc21,5,0,2,-1,4,16
Cc1ccccc1N(C)C(=O)CN1CCN(c2nc(-c3ccccc3)cs2)CC1,x,x,1,x,x,x
Cc1ccc(S(=O)(=O)Nc2nnc(CC(C)(C)C)s2)cc1,-4,3,-2,5,1,0
CC(C)C[C@H](NC1(C(=O)NC2CCCCC2)CCOCC1)C(=O)NCC(c1ccccc1)c1ccccc1,x,x,9,x,x,x
CCCC(C)C(=O)NC1CCCCN(C)C1=O (stereo not drawn),x,x,-5,x,x,x
CN(Cc1ccccc1)C(=O)COc1cc(=O)n(C)c2ccccc12,6,-9,0,9,-9,32*
SMILES,HTRA1 inh,PAFAH1B3 inh,mABHD4 FP,PAFAH1B2 FP inh,PAFAH2 FP inh,pPAFAH inh
O=C1NC[C@@H](c2ccccc2)OC(=O)[C@@H](Cc2ccc(F)cc2)CC/C=C/C[C@H]1CC(=O)N(CCO)Cc1ccccc1,-44,10,-7,66*,1,20
O=C(Nc1c(-c2ccc(F)cc2)nc2ncccn12)c1ccc(F)cc1,x,x,4,x,x,x
COC(=O)[C@]12C[C@H](CC(=O)N3CCCC3)C(=O)N(CCc3ccc(OC)c(OC)c3)C1=C[C@H](C1CCCC1)O[C@@H]2C,x,x,0,x,x,x
CCOc1ccccc1N1CCN(C(=O)c2ccc(S(=O)(=O)Nc3ccccc3)cc2)CC1,-4,12,0,-1,-6,27*
CCCCCCCCN1C(=O)[C@@H](CC(=O)N2CCN(C(=O)OCC)CC2)C[C@@]2(C(=O)OC)C1=C[C@H](C(C)C)O[C@@H]2C1CC1,x,x,-4,x,x,x
CCOC(=O)CC[C@@]1(C(=O)OCC)C[C@@H](CC(=O)NCc2cccc3ccccc23)C(=O)N2CCCC=C21,x,x,4,x,x,x
O=c1cc(O)nc(SCc2ccc(Cl)cc2)[nH]1,-9,11,-3,56*,-2,16
COc1ccccc1NC(=O)c1cc2c(CO)cnc(C)c2oc1=Nc1cccc(C(N)=O)c1,-3,9,-11,1,7,25*
CCc1ccc(OCC(=O)NNC(=S)NC(=O)C2CC2)c(Br)c1,-3,4,1,1,-6,x
CN(CCC#N)C(=O)COC(=O)c1c2c(nc3ccccc13)/C(=C/c1ccco1)CC2,19,7,42*,3,9,27*
COc1ccc(C(=O)O)cc1S(=O)(=O)Nc1ccc(Oc2ccccc2)cc1,6,6,2,8,0,27*
COc1cc(C=Nn2c(-c3cc(C)[nH]n3)n[nH]c2=S)cc(Br)c1O,x,x,6,x,x,x
CCOc1ccc(N(CC(=O)NCCc2ccc(Cl)cc2)S(=O)(=O)c2c(C)[nH]c(=O)[nH]c2=O)cc1,-1,11,-4,28*,7,6
CSC[C@H](NC(=O)COc1cc2c(c3oc(=O)cc(C)c13)CCC(C)(C)O2)C(=O)O,1,4,4,9,1,12
Cc1cc(C)c(NC(=O)COC(=O)Cc2cccs2)c(C)c1,-4,10,-4,1,3,26*
Cc1ccc(C(=O)CSc2nnc(-c3ccccn3)n2-c2ccccc2)cc1,x,x,1,x,x,x
Cn1c(NCCN2CCOCC2)nc2c1c(=O)n(Cc1cccc(Cl)c1)c(=O)n2C,1,-1,4,28*,3,5
O=C(Nc1nc2ccccc2[nH]1)C12CC3CC(CC(C3)C1)C2,-8,0,7,29*,17,-3
O=C(C[C@@H]1C/C=C/CC[C@@H](Cc2ccc(F)cc2)C(=O)O[C@H](c2ccccc2)CNC1=O)NCCO,-2,-5,-2,24*,-2,3
CCN1CCC(O)(/C=C/c2ccc(C(C)C)cc2)C(C(=O)/C=C/c2ccc(C(C)C)cc2)C1 (stereo not drawn),1,1,34*,20,-1,x
O=C(COC(=O)c1cc(-c2ccco2)nc2ccccc12)NCc1ccc2c(c1)OCO2,-27,6,1,0,2,26*

# Assay outcomes: PubChem BioAssay, The Scripps Research Institute Molecular Screening Center
